The values below come from ChEMBL document CHEMBL2057126, “Discovery of new inhibitors of Cdc25B dual specificity phosphatases by structure-based virtual screening” (J Med Chem, 2012).

Calls of active or inactive are those of the source. The calls are words filed in the database; no cut-off is given here.

For assay [1], the target named is T1, M-phase inducer phosphatase 2 (Homo sapiens) (UniProt P30305).
T1 sequence (whole entry): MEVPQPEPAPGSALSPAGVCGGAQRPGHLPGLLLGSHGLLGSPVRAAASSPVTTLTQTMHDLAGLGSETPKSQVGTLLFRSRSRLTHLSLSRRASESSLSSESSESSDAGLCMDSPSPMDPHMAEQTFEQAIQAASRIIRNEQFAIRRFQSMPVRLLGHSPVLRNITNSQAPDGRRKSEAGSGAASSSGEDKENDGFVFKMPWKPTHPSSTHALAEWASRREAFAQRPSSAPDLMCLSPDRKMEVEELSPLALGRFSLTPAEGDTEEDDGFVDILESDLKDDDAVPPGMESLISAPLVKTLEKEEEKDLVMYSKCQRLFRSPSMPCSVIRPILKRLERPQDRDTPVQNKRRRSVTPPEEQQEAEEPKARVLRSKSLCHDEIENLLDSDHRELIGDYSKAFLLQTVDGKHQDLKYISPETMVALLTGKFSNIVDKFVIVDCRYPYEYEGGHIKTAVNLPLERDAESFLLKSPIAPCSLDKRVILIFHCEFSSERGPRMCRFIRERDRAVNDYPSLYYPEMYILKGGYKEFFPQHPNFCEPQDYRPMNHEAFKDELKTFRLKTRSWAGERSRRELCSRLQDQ
The assay is described as follows: Irreversible inhibition of recombinant phosphatase activity of Cdc25B catalytic domain expressed in Escherichia coli BL21(DE3) assessed as residual activity of enzyme measured after 10 fold dilution at 50 uM preincubated for 20 mins. In outline: (§1)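 Dilution test: Cdc25B pretreated with inhibitor for up to 20 min, mixture diluted 10-fold, and residual phosphatase activity measured to judge reversible versus irreversible inhibition.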

Assay [2] addresses T1, M-phase inducer phosphatase 2 (Homo sapiens). The assay is described as follows: Inhibition of recombinant phosphatase activity of Cdc25B catalytic domain expressed in Escherichia coli BL21(DE3) using OMFP as substrate at 50 uM by spectrofluorimetric analysis. In outline: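 Single-point screen: percent inhibition of Cdc25B phosphatase activity (OMFP hydrolysis) measured with inhibitor at 50 μM.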

Assay [3] has as its target T2, M-phase inducer phosphatase 1 (Homo sapiens) (UniProt P30304).
T2 sequence (whole entry): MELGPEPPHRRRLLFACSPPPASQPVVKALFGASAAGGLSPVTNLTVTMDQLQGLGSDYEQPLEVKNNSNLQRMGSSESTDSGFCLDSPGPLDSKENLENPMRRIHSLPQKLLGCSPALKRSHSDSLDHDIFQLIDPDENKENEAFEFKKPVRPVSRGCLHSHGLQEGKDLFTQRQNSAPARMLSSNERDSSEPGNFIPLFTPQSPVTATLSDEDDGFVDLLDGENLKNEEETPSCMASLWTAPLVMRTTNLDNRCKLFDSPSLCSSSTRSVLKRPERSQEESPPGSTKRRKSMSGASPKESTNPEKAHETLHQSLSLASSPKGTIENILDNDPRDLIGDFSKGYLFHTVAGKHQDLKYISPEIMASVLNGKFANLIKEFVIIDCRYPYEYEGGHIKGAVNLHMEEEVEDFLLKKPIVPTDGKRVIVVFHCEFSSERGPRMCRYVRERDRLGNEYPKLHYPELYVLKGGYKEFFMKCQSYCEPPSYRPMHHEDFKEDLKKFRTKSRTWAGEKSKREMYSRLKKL
The assay is described as follows: (§2) Inhibition of recombinant phosphatase activity of Cdc25A catalytic domain expressed in Escherichia coli BL21(DE3) using OMFP as substrate at 100 uM after 15 mins by fluorimetric assay.

Assay [4] concerns the target T1, M-phase inducer phosphatase 2 (Homo sapiens). Put plainly: (§3) Inhibition of recombinant phosphatase activity of Cdc25B catalytic domain expressed in Escherichia coli BL21(DE3) using OMFP as substrate at 100 uM after 15 mins by fluorimetric assay.
The target in assay [5] is T3, M-phase inducer phosphatase 3 (Homo sapiens) (UniProt P30307).
T3 sequence (whole entry): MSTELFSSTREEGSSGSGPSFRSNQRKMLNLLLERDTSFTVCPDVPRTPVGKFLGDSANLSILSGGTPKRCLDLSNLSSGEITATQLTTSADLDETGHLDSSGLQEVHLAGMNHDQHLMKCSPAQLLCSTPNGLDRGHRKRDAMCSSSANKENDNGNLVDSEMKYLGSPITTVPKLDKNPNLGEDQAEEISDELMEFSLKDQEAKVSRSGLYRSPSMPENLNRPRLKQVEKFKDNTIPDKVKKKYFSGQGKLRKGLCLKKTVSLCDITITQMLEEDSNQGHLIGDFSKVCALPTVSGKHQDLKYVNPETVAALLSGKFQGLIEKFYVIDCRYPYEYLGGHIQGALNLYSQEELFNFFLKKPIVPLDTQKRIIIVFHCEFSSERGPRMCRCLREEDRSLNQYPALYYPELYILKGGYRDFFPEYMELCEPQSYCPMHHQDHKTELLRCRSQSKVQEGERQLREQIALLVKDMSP
The assay is described as follows: (§4) Inhibition of recombinant phosphatase activity of Cdc25C catalytic domain expressed in Escherichia coli BL21(DE3) using OMFP as substrate at 100 uM after 15 mins by fluorimetric assay.

Assay [6] addresses T1, M-phase inducer phosphatase 2 (Homo sapiens). The assay is described as follows: (§5) Inhibition of recombinant phosphatase activity of Cdc25B catalytic domain expressed in Escherichia coli BL21(DE3) using OMFP as substrate by spectrofluorimetric analysis.
In assay [7] the target is T4, M-phase inducer phosphatase 2 (Homo sapiens, UniProt P30305).
T4 sequence (P30305 whole entry): T1 sequence (whole entry)
The description is as §5.

The target in assay [8] is T5, M-phase inducer phosphatase 1 (Homo sapiens, UniProt P30304).
T5 sequence (P30304 whole entry): T2 sequence (whole entry)
Put plainly: Inhibition of recombinant phosphatase activity of Cdc25A catalytic domain expressed in Escherichia coli BL21(DE3) using OMFP as substrate by spectrofluorimetric analysis. In outline: (§6)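 Purified recombinant Cdc25A catalytic domain; phosphatase activity measured as OMFP hydrolysis versus inhibitor concentration to derive IC50, with Ki calculated from kinetic measurements. Results are averages ± SD of three determinations.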

For assay [9], the target named is T5, M-phase inducer phosphatase 1. Put plainly: Inhibition of recombinant phosphatase activity of Cdc25A catalytic domain expressed in Escherichia coli BL21(DE3) using OMFP as substrate by Lineweaver-Burk plot analysis. Summed up: as §6
Assay [10] addresses T4, M-phase inducer phosphatase 2. The assay is described as follows: Competitive inhibition of recombinant phosphatase activity of Cdc25B catalytic domain expressed in Escherichia coli BL21(DE3) using OMFP as substrate by Lineweaver-Burk plot analysis.
The test system of assay [11] is MCF7. Put plainly: Growth inhibition against human MCF7 cells expressing Cdc25A-C assessed as cell viability at 400 uM after 72 hrs by MTS assay. The format is functional, cell-based. Summed up: (§7)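 MCF-7 breast, PC-3 prostate and K562 leukaemia cells treated 72 h with inhibitor or DMSO vehicle control, then cell viability measured. Values are mean ± SD of three experiments; significance by Student's t test, p ≤ 0.05.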

The test system of the next assay is PC-3. The assay is described as follows: Growth inhibition against human PC3 cells expressing Cdc25A-C assessed as cell viability at 400 uM after 72 hrs by MTS assay. The format is functional, cell-based. Summed up:
as §7
On the technique in general: Tetrazolium dyes change colour on reduction, which living cells bring about.

A further assay concerns K562. The assay is described as follows: Growth inhibition against human K562 cells expressing Cdc25A-C assessed as cell viability at 400 uM after 72 hrs by MTS assay. It counts as functional, cell-based. In outline:
as §7

The subject of assay [12] is MCF7. The assay is described as follows: Cell cycle arrest in human MCF7 cells assessed as accumulation at G2/M phase at 400 uM after 24 hrs by propidium iodide staining-based flow cytometry (reference value: 9.4 +/- 0.04%). The format is functional.
The subject of assay [13] is MCF7. Put plainly: Cell cycle arrest in human MCF7 cells assessed as accumulation at S phase at 400 uM after 24 hrs by propidium iodide staining-based flow cytometry (reference value: 9.35%). The format is functional. In general terms: In flow cytometry, cells or beads pass a laser one at a time.
The test system of assay [14] is MCF7. Put plainly: Cell cycle arrest in human MCF7 cells assessed as accumulation at G1 phase at 400 uM after 24 hrs by propidium iodide staining-based flow cytometry (reference value: 81.3 +/- 0.01%). The format is functional.
Assay [15] concerns the target T1, M-phase inducer phosphatase 2 (Homo sapiens). Put plainly: Inhibition of Cdc25B in human K562 cells assessed as increase in Cdk1 phosphorylation at 400 uM after 24 hrs by Western blot analysis. The format is cell-based. In outline:
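K562 cells treated 24 h with inhibitor or DMSO vehicle, lysed, and Western blotted with anti-phospho-Cdk1 (Y15) antibody; total Cdk1 detected as loading control.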

For assay [16], the system named is MCF7. The assay is described as follows: Cell cycle arrest in human MCF7 cells assessed as accumulation at G1 phase at 400 uM after 48 hrs by propidium iodide staining-based flow cytometry (reference value: 64.5 +/- 0.02%). It counts as functional.
The subject of assay [17] is MCF7. The assay is described as follows: Cell cycle arrest in human MCF7 cells assessed as accumulation at S phase at 400 uM after 48 hrs by propidium iodide staining-based flow cytometry (reference value: 14.5 +/- 0.01%). It counts as functional.
Assay [18] relates to MCF7. The assay is described as follows: Cell cycle arrest in human MCF7 cells assessed as accumulation at G2/M phase at 400 uM after 48 hrs by propidium iodide staining-based flow cytometry (reference value: 21 +/- 0.04%). It counts as functional.
Assay [19] addresses T1, M-phase inducer phosphatase 2 (Homo sapiens). Put plainly: Reversible inhibition of recombinant phosphatase activity of Cdc25B catalytic domain expressed in Escherichia coli BL21(DE3) assessed as residual activity of enzyme measured after 10 fold dilution at 50 uM preincubated for 20 mins. In outline: as §1
The target is the same in assay [20]. The assay is described as follows: Reversible inhibition of recombinant phosphatase activity of Cdc25B catalytic domain expressed in Escherichia coli BL21(DE3) assessed as residual activity of enzyme measured after 10 fold dilution at 100 uM preincubated for 20 mins. Summed up: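 Cdc25B (0.5 μg) preincubated 20 min at room temperature with 100 μM inhibitor or DMSO vehicle, then diluted 10-fold. Residual phosphatase activity was read after adding OMFP substrate and expressed as percent of the untreated control. Mean ± SD of three determinations.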

For assay [21], the target named is M-phase inducer phosphatase 1 (Homo sapiens) (UniProt P30304). The assay is described as §2. This is another data set of the same source.
In assay [22] the target is M-phase inducer phosphatase 2 (Homo sapiens) (UniProt P30305). Described as §3. This is another data set of the same source.
Assay [23] addresses M-phase inducer phosphatase 3 (Homo sapiens) (UniProt P30307). The assay is described as §4. The source holds these as a separate data set.
The target in assay [24] is T1, M-phase inducer phosphatase 2 (Homo sapiens). Put plainly: Reversible inhibition of recombinant phosphatase activity of Cdc25B catalytic domain expressed in Escherichia coli BL21(DE3) assessed as residual activity of enzyme measured after 10 fold dilution at 100 uM preincubated for 20 mins.

For orientation: inhibition means the relative decrease from the control value, in per cent. With `O=C1C=C(Nc2nc(O)cc(C(=O)O)n2)c2ccccc2C1=O`, the inhibition result in assay [1] is “Active”. For the same molecule, in [2], the inhibition turned out to be 60%.
The term IC50 denotes the concentration that gives 50% inhibition. The Ki is a measure of affinity in units of concentration, obtained from inhibition or displacement. Regarding `O=S(=O)(O)c1ccc(-c2nnc(-c3ccccn3)nc2-c2ccc(S(=O)(=O)O)o2)o1`, the inhibition is 41% in assay [3], 53% in [4], 35% in [5] and “Dose-dependent effect” in assay [6]. Moreover, the IC50 came out at 173 µM in assay [7] and 110 µM in assay [8]. Besides, the Ki in assay [9] came to 139 µM; in assay [10] it was 159 µM. Moreover, the “growth inhibition (GI)” value with MCF7 [11], with PC-3 and with K562 was “Active” each time. Moreover, the Activity with MCF7 [12] stood at 10%; in the assay with MCF7 [13], 11.3%; in the assay on MCF7 [14], 78.7%; in the assay with MCF7 [16], 95.4%; in the assay on MCF7 [17] it was 1.8%; with MCF7 [18], 2.9%. Further, the inhibition result in assay [15] was “Active”.
Turning to `COc1ccc(Cc2ccc3[nH]c(=O)cc(C)c3c2)cc1S(=O)(=O)O`, the IC50 came out at 133 µM in [7] and 86 µM in assay [8]. Besides, the Ki turned out to be 203 µM in [9] and 84 µM in assay [10].
As to `Nc1ccc(C(=O)O)cc1S(=O)(=O)c1cc(C(=O)O)ccc1N`, the IC50 in [7] was determined as 20.1 µM. Moreover, the inhibition entry in assay [19] was “Active”. For the same molecule, the inhibition in assay [2] was 62%.
For `CNc1ccc(C(=O)c2ccccc2C(=O)O)cc1[N+](=O)[O-]`, in that order: 7.9 µM, “Active” and 65%.
With `O=C1C=C(Nc2cccc(C(=O)O)c2)c2ccccc2C1=O`, in assay [7], the IC50 amounted to 4.2 µM. Further, the inhibition result in assay [1] is “Active”. Further, in assay [2], the inhibition was determined as 85%.
With `CC1C2C=CC1C(c1c3ccc(=O)c(O)c-3oc3c(O)c(O)ccc13)C2C(=O)O` (stereo not given), the inhibition in assay [3], in assay [4] and in assay [5] was 98% in each case. For the same molecule, the inhibition entry in [20] is “Active”.
As for VANADATE, the inhibition in assay [21] was 77%; in assay [22], 91%; in assay [23] it was 90%.
For `COc1ccc(Cc2ccc3nc(O)cc(C)c3c2)cc1S(=O)(=O)O`, the inhibition in assay [3] was 46%; in [4] it was 41%; in assay [5], 55%; in assay [6], “Dose-dependent effect”. The “growth inhibition (GI)” value in the assay with MCF7 [11], in the assay on PC-3 and with K562 was “Active” each time. Further, the Activity in the assay with MCF7 [12] is 5.6%; in the assay with MCF7 [13], 3.3%; in the assay on MCF7 [14], 91.1%; in the assay on MCF7 [16] it was 93.5%; in the assay with MCF7 [17], 3.2%; in the assay with MCF7 [18] it was 3.3%. For the same molecule, the inhibition entry in assay [15] and in assay [24] was “Active” throughout.
